Results published in ChEMBL document CHEMBL4014315 (J Med Chem, 2017).
The source made the active and inactive calls. The rule behind the calls is not given here.

How the values were obtained:
[1] = target: ATP-dependent translocase ABCB1 (Homo sapiens, UniProt P08183); assay: Inhibition of ABCB1 in human A2780adr cells assessed as reduction in calcein AM levels preincubated for 30 mins followed by calcein AM addition measured immediately at 60 sec time interval for 60 mins by fluorescence assay; format: cell-based
In short: (§1)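 Calcein AM assay in A2780adr cells (ABCB1 overexpressing) and H69AR cells (ABCC1 overexpressing). Compounds were screened at 10 µM, with inhibition relative to cyclosporine A as the total-inhibition control.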

ABCB1 = ABCB1 (Homo sapiens, UniProt P08183); assay: Inhibition of ABCB1 in human A2780adr cells assessed as reduction in calcein AM levels at 10 uM preincubated for 30 mins followed by calcein AM addition measured immediately at 60 sec time interval for 60 mins by fluorescence assay relative to Cyclosporine A; format: cell-based; details: probe calcein AM; in short: as §1
[2] = target: T1, Broad substrate specificity ATP-binding cassette transporter ABCG2 (Homo sapiens, UniProt Q9UNQ0); assay: Inhibition of recombinant human GFP-fused ABCG2 expressed in MDCK2 cells assessed as reduction in Hoechst 33342 efflux preincubated for 30 mins followed by Hoechst 33342 addition measured immediately at 60 sec time interval for 120 mins by fluorescence assay; format: cell-based
T1 sequence (Q9UNQ0 whole entry): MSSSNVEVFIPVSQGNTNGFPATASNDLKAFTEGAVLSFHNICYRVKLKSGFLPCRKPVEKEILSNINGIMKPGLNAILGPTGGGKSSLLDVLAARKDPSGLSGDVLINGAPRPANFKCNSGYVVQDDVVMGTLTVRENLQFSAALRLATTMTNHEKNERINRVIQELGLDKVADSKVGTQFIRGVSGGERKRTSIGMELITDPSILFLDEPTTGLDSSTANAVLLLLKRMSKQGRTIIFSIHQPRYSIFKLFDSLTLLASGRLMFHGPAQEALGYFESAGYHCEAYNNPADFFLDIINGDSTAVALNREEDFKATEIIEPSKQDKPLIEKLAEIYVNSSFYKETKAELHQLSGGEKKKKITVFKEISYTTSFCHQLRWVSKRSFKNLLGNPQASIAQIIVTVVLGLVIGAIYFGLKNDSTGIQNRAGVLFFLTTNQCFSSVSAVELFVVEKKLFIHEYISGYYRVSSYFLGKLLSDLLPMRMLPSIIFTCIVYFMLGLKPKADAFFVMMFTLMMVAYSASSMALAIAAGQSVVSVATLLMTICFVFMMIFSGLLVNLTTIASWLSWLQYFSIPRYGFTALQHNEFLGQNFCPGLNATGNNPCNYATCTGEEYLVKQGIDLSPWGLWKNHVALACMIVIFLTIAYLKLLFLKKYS
In short: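 Hoechst 33342 accumulation assay: the dye is an ABCG2 substrate whose fluorescence rises when bound to DNA or embedded in membrane. Intracellular accumulation serves as the read-out of transporter inhibition.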

ABCG2 [3] = target: T2, ABCG2 (Homo sapiens, UniProt Q9UNQ0); assay: Inhibition of recombinant human GFP-fused ABCG2 expressed in MDCK2 cells assessed as reduction in Hoechst 33342 efflux at […] preincubated for 30 mins followed by Hoechst 33342 addition measured immediately at 60 sec time interval for 120 mins by fluorescence assay relative to Ko143; format: cell-based; details: MDCK2 cells expressing recombinant GFP-fused human ABCG2, probe Hoechst 33342, read-out: Imax
T2 sequence (Q9UNQ0 whole entry): T1 sequence (Q9UNQ0 whole entry)

[4] = Cytotoxicity against ABCG2 over-expressing MDCK2 cells assessed as cell growth inhibition after 72 hrs by MTT assay; format: ADME, cell-based, Canis lupus familiaris, MDCK-II; details: dog
[5] = target: T1, Broad substrate specificity ATP-binding cassette transporter ABCG2; assay: Activation of ABCG2 (unknown origin) ATPase activity expressed in baculovirus infected high five cell membranes by ascorbic acid/ammonia molybdate reaction-based colorimetric analysis
In short: (§2)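 Colorimetric ATPase assay of ABCG2 membranes; activity expressed relative to control. Where data were biphasic, a combined increasing plus decreasing logistic equation with the Hill coefficient fixed at one was fitted, giving an activating and an inactivating K.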

[6] = Cytotoxicity against MDCK2 cells assessed as cell growth inhibition after 72 hrs by MTT assay; format: cell-based, Canis lupus familiaris, MDCK-II; details: dog
ABCG2 [7] = target: T2, ABCG2; assay: Activation of ABCG2 (unknown origin) ATPase activity expressed in baculovirus infected high five cell membranes assessed as protein Vmax by ascorbic acid/ammonia molybdate reaction-based colorimetric analysis relative to basal control; details: read-out: Vmax; in short: as §2
[8] = Therapeutic index, ratio of GI50 for ABCG2 over-expressing MDCK2 cells to IC50 for recombinant human GFP-fused ABCG2 expressed in MDCK2 cells; format: cell-based
ABCC1 = ABCC1 (Homo sapiens, UniProt P33527); assay: Inhibition of ABCC1 in human H69AR cells assessed as reduction in calcein AM levels at 10 uM preincubated for 30 mins followed by calcein AM addition measured immediately at 60 sec time interval for 60 mins by fluorescence assay relative to Cyclosporine A; format: cell-based; details: probe calcein AM; in short: as §1
MDCK-II [9] = assay: Cytotoxicity against ABCG2 over-expressing MDCK2 cells assessed as effect on cell proliferation at low concentration after 72 hrs in absence of DMSO and presence of 1% methanol by MTT assay; format: ADME, cell-based, Canis lupus familiaris; details: dog
In short: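 Modified MTT viability assay in ABCG2-overexpressing MDCK II cells, run without DMSO and with a constant 1% methanol.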

MDCK-II [10] = assay: Potentiation of SN-38 induced cytotoxicity against MDCK2 cells at 0.01 to 5 uM after 72 hrs by MTT assay; format: functional, cell-based; details: Canis lupus familiaris
In short: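 Parental MDCK II cells were given SN-38 dilutions combined with different modulator concentrations, with viability read by MTT.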

[11] = target: T1, Broad substrate specificity ATP-binding cassette transporter ABCG2; assay: Inhibition of human GFP-fused ABCG2 expressed in MDCK2 cells assessed as potentiation of SN-38 induced cytotoxicity by measuring cell viability at 1 uM after 72 hrs by MTT assay; format: cell-based
In short: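 Reversal MTT assay in ABCG2-overexpressing MDCK II cells: SN-38 dilutions were combined with different modulator concentrations. Parental MDCK II cells defined total inhibition, and overexpressing cells without modulator defined no inhibition. GI50 values were plotted against log modulator concentration to derive IC50.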

Sequence of ATP-dependent translocase ABCB1 (P08183 whole entry): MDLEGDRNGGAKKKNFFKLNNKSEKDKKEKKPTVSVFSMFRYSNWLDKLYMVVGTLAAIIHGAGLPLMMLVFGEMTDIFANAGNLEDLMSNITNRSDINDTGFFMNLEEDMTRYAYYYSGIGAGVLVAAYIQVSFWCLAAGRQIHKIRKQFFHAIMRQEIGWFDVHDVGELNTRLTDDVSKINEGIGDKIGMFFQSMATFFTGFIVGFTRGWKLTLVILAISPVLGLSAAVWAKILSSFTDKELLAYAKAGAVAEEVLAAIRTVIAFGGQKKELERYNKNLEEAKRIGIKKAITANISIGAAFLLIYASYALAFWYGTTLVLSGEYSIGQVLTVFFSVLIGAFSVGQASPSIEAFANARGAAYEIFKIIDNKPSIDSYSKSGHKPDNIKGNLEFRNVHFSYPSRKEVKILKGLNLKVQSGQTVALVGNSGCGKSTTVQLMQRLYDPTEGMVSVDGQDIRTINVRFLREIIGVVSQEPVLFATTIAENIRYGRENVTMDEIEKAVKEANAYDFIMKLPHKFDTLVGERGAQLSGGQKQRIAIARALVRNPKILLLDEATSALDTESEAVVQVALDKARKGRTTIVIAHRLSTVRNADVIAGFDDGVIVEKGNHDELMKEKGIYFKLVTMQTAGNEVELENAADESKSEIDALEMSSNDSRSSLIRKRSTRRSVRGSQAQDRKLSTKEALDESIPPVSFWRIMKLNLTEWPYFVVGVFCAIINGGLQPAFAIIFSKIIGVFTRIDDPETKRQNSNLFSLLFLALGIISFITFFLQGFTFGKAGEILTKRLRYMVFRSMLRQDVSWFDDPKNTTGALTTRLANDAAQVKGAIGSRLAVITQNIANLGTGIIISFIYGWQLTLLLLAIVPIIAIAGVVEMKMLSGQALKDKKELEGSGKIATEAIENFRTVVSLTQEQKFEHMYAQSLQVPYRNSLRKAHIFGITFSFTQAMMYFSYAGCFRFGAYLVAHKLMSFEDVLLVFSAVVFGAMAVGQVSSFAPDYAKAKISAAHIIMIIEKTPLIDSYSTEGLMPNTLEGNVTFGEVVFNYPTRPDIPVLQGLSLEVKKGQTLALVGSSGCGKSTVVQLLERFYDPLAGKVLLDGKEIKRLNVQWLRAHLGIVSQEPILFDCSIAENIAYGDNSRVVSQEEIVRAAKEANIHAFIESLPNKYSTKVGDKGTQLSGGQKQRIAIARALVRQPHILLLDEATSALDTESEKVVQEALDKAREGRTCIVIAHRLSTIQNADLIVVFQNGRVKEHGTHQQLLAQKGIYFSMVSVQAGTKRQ
Sequence of ABCB1 (P08183 whole entry, the tested form may be a part): as the sequence (P08183 whole entry) above
Sequence of ABCC1 (P33527 whole entry): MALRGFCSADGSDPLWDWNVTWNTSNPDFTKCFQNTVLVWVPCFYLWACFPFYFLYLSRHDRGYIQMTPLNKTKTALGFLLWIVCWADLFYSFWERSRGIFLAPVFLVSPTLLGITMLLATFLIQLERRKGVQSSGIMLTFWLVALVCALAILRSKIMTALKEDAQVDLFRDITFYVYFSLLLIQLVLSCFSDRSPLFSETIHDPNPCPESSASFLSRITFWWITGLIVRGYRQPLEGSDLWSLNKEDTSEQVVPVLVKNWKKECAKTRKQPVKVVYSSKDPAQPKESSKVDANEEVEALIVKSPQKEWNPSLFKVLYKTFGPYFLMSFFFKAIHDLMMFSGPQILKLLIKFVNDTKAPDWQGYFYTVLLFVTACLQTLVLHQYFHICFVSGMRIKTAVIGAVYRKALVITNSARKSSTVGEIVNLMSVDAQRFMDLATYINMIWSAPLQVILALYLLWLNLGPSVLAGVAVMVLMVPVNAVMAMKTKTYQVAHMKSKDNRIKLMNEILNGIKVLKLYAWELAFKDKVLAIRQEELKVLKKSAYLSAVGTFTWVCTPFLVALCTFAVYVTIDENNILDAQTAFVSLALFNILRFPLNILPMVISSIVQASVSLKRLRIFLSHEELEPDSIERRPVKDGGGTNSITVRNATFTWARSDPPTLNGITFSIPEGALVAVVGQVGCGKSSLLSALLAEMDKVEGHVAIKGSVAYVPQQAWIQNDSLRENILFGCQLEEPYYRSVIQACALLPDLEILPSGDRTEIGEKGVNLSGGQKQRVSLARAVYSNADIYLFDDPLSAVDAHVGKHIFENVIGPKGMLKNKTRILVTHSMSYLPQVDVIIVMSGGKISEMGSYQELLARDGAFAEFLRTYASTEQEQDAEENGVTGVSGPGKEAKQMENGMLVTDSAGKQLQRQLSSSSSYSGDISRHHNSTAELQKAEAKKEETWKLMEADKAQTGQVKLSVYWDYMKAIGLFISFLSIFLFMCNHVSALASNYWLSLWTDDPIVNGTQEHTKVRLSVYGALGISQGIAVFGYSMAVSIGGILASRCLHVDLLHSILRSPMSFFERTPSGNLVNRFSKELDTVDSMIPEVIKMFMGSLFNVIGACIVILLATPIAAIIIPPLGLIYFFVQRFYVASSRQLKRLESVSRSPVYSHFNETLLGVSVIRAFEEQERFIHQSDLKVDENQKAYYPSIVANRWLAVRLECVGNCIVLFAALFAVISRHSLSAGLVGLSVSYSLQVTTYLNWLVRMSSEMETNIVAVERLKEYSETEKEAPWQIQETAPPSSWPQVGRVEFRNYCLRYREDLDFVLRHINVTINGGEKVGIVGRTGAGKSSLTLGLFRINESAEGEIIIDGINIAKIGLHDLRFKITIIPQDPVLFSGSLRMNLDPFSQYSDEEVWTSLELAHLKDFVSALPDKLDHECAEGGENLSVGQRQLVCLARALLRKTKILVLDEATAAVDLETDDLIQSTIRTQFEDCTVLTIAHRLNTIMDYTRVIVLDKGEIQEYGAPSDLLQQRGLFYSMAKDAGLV

| SMILES | IC50 [1] [nM] | inhibition at 1 h, 10 µM (ABCB1) [%] | IC50 [2] [nM] | Emax at 2 h (ABCG2 [3]) [%] | GI50 at 72 h [4] [nM] | EC50 [5] | GI50 at 72 h [6] [nM] | Emax (ABCG2 [7]) [%] | TI [8] | EC50 ([5]; read-out: EC50) [nM] | inhibition at 1 h, 10 µM (ABCC1) [%] | Activity (MDCK-II [9]) | Activity (MDCK-II [10]) | inhibition (INH) [11] |
| --- | --- | --- | --- | --- | --- | --- | --- | --- | --- | --- | --- | --- | --- | --- |
| O=C(O)c1ccc(Nc2nc(-c3ccncc3)nc3ccccc23)cc1 | 3670 | > 25 | 9640 | 80 to 110 | – | – | – | – | – | – | – | – | – | – |
| Cc1cc(Nc2ccccc2)nc(-c2ccccc2)n1 | – | – | 648 | 80 to 110 | 107000 | Not Active | 136000 | 100 | 165 | – | – | – | – | – |
| N#Cc1ccc(Nc2nc(-c3cccnc3)nc3ccccc23)cc1 | – | – | 166 | 80 to 110 | 79400 | – | 104000 | 137 | 241 | 4 | – | – | – | – |
| Cc1cc(Nc2ccc(O)c([N+](=O)[O-])c2)nc(-c2ccccc2)n1 | – | – | 98.8 | 80 to 110 | 49000 | – | 57500 | 154 | 496 | 1800 | 25 | Non-Toxic | inactive | Active |
| COc1cccc(Nc2nc(-c3cccnc3)nc3ccccc23)c1 | 4780 | > 25 | 1020 | 80 to 110 | – | – | – | 137 | – | 50 | – | – | – | – |
| COc1ccc(Nc2nc(-c3ccncc3)nc3ccccc23)cc1C(F)(F)F | 2780 | > 25 | 146 | 80 to 110 | 2880 | – | 2460 | – | 19.7 | – | – | – | – | – |
| Fc1cccc(Nc2nc(-c3cccnc3)nc3ccccc23)c1 | – | – | 156 | 80 to 110 | 46800 | – | 100000 | 140 | 300 | 58 | – | – | – | – |
| CC(C)(C)OC(=O)c1cccc(Nc2nc(-c3ccncc3)nc3ccccc23)c1 | 334 | > 25 | 299 | 80 to 110 | – | – | – | 40 | – | 1540 | – | – | – | – |
| N#Cc1cccc(Nc2nc(-c3ccccc3)nc3ccccc23)c1 | – | – | – | – | 10400 | – | 14200 | 145 | 146 | 15 | – | – | – | – |
| Cc1cc(Nc2ccc(C#N)cc2)nc(-c2ccccc2)n1 | – | – | 128 | 80 to 110 | 17800 | – | 28400 | 140 | 139 | 2460 | – | – | – | – |
| O=[N+]([O-])c1cccc(Nc2nc(-c3cccnc3)nc3ccccc23)c1 | – | – | 105 | 80 to 110 | 70800 | – | 64600 | 154 | 615 | 21 | – | – | – | – |
| COc1cccc(Nc2nc(-c3ccccn3)nc3ccccc23)c1 | 12700 | > 25 | 1630 | 80 to 110 | – | – | – | – | – | – | – | – | – | – |
| Cc1cc(Nc2cccc(C#N)c2)nc(-c2ccncc2)n1 | – | – | 132 | 80 to 110 | 6920 | – | 9330 | 133 | 52.4 | 22 | – | – | – | – |
| COc1ccc(Nc2nc(-c3ccncc3)nc3ccccc23)cc1 | – | – | 742 | 80 to 110 | – | – | – | 137 | – | 70 | 25 | – | – | – |
| COc1ccc(Nc2nc(-c3ccccn3)nc3ccccc23)cc1OC | 6300 | > 25 | 1060 | 80 to 110 | – | – | – | 152 | – | 79 | – | – | – | – |
| COC(=O)c1cccc(Nc2nc(-c3ccncc3)nc3ccccc23)c1 | 6370 | > 25 | 405 | 80 to 110 | – | – | – | – | – | – | – | – | – | – |
| Oc1ccc(Nc2nc(-c3ccccc3)nc3ccccc23)cc1 | – | – | 211 | 80 to 110 | 14600 | – | 22600 | – | 69.2 | – | – | – | – | – |
| COc1ccc(Nc2nc(-c3cccnc3)nc3ccccc23)cc1OC | 3110 | > 25 | 753 | 80 to 110 | – | – | – | – | – | – | – | – | – | – |
| N#Cc1cccc(Nc2nc(-c3ccncc3)nc3ccccc23)c1 | – | – | 134 | 80 to 110 | 88100 | – | 112000 | 178 | 657 | 16 | – | Non-Toxic | – | – |
| N#Cc1cccc(Nc2nc(-c3cccnc3)nc3ccccc23)c1 | – | – | 108 | 80 to 110 | 75300 | – | 90700 | 151 | 697 | 350 | – | Non-Toxic | inactive | Active |
| COc1ccc(Nc2nc(-c3ccncc3)nc3ccccc23)cc1OC | 2080 | > 25 | 545 | 80 to 110 | – | – | – | 150 | – | 10 | – | – | – | – |
